Measured values reported in paper PMC7397943 (Journal of Ethnopharmacology, 2020).

Experiments:
MT–2 cells = assay: Cell viability in mock–infected MT–2 cells; type: cell-based; settings: MT–2 cells
How it was run: (§1)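 Test compound (from 10 mg/mL or 10 mM DMSO stocks) was added at graded concentrations to mock-infected MT-2 cells, run in parallel with the 48 h antiviral assay. Cells were grown in RPMI-1640 with 10% FBS, 2 mM L-glutamine and penicillin/streptomycin at 37 °C, 5% CO2. Viability was read by CellTiter Glo as % of the DMSO-matched control. CC50 came from non-linear regression.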

[1] = Cell viability in mock–infected MT–2 cells; type: cell-based; settings: human, mock-infected MT-2 cells
How it was run: as §1

NF–κB = NF–κB activity: MT–2 cells transfected with NF–κB–Luc plasmid; type: cell-based
How it was run: (§2)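 MT-2 cells were electroporated at 260 V in serum-free RPMI with a luciferase reporter: pNL4.3-Luc (whole HIV-1 genome), 3-enh-κB-ConA-luc (three κB copies), or Sp1-Luc (two Sp1 sites). Cells were seeded in complete RPMI with serial dilutions or one selected concentration of test compound at 37 °C for 48 h. PMA 100 nM was the reference. RLUs were expressed as % of DMSO control, with Bonferroni-corrected one-way ANOVA.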

[2] = tested on: recombinant HIV–1 (NL4.3–Ren); type: cell-based; settings: Human immunodeficiency virus 1, MT2, 48 h, read-out: IC50 μM HIV (CI95%; R2), isolated compounds, MT–2 cells, wild type HIV NL4.3–Ren
How it was run: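 MT-2 cells (RPMI-1640, 10% FBS, 2 mM L-glutamine, penicillin/streptomycin; 37 °C, 5% CO2) were infected with NL4.3-Ren supernatant (100.000 RLUs or 20 ng p24 per well) alongside serial dilutions of test compound (10 mM DMSO stock). Enfuvirtide served as control. After 48 h, lysates were read for Renilla-luciferase RLUs against vehicle-matched untreated cells (100%). IC50 came from non-linear regression.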

[3] = tested on: VSV pseudotyped HIV (VSV–HIV); assay: microbe, parasite or virus in culture; type: cell-based, HIV–1; settings: for IC50: Vesicular stomatitis virus, MT2, 48 h, read-out: IC50 μM VSV–HIV (CI95%; R2); for Effect on viral entry: comparison of HIV IC50 and VSV–HIV IC50 in MT–2 cells
[4] = tested on: HIV transcription (pNL4.3–Luc); assay: HIV transcription assay: MT–2 cells transfected with pNL4.3–Luc; type: cell-based, HIV–1
How it was run: as §2

Sp1 = Sp1 activity: MT–2 cells transfected with Sp1–Luc plasmid; type: cell-based; settings: 48 h
How it was run: as §2

THP–1 cells = assay: Glutathione determination; type: cell-based; settings: maximum redox index reached, maximum 1 (all glutathione reduced)
How it was run: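 THP-1 cells were treated with serial dilutions of test compound, with resveratrol as reference. Cells were lysed in 0.1 M sodium phosphate/0.005 M EDTA, pH 8, plus 60% HClO4 (10 μL/mL), then spun at 6000g for 10 min at 4 °C. GSH and GSSG were measured by OPT fluorescence (ex 350/em 420 nm) against a GSH standard curve. Redox index = GSH/(GSH+GSSG), maximum 1. EC50 and Emax came from non-linear dose-response fits.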

[5] = fixed concentration 20 μM, NF–κB–Luc, 48 h
[6] = fixed concentration 20 μM, pNL4.3–Luc, 48 h

Compound | Toxicity at 100 μM (MT–2 cells; 100 μM) | CC50 at 48 h [1] [µM] | Effect on NF–κB activity (NF–κB; one selected active concentration (not given)) | IC50 [2] [µM] | IC50 [3] [µM] | Effect on viral entry [3] | Effect on HIV transcription ([4]; one selected active concentration (not given), compared with damsin) | Effect on Sp1 activity (Sp1; 4 μM, vs untreated control) | Concentrations toxic to MT–2 cells (MT–2 cells) | Effect on NF–κB activity (NF–κB; 4 μM, NF–κB–Luc, 48 h, vs untreated control) | Effect on HIV transcription ([4]; 4 μM, pNL4.3–Luc, 48 h, vs untreated control) | Emax (CI95%) (THP–1 cells) | Effect on Sp1 activity (Sp1; fixed concentration 20 μM) | Effect on NF–κB activity (NF–κB; [5]) | Effect on HIV transcription [4, 6]
C[C@]12CCC(=O)C=C1C=C[C@@H]1[C@@H]2CC[C@@]2(C)[C@H]1CC[C@@]21CCC(=O)O1 [Canrenone, canrenone] | slight toxicity | ~100 | more powerful activity as a NF–κB inhibitor than as a Sp1 inhibitor | 18.9 | 14.2 | viral entry is not their target | slightly less active | – | – | – | – | – | – | – | –
C=C1C(=O)O[C@@H]2[C@H]1CC[C@H](C)[C@@H]1CCC(=O)[C@@]21C [Damsin, damsin] | – | 20 to 100 | – | 0.84 | 0.83 | viral entry is not their target | – | completely inhibits | higher than 20 μM | completely inhibits | completely inhibits | – | – | – | –
Oc1ccc(/C=C/c2cc(O)cc(O)c2)cc1 [Resveratrol, resveratrol, reference compound] | – | – | – | – | – | – | – | – | – | – | – | 0.94 (0.92–0.96) | – | – | –
COc1ccc(-c2cc(=O)c3cc(OC)ccc3o2)c(OC)c1 [Trimethoxyflavone, 6,2′,4′–trimethoxyflavone] | – | > 100 | – | 28.4 | 35.6 | ruling out an effect on viral entry | – | – | – | – | – | 0.74 (0.47–1.00) | almost complete inhibition | almost complete inhibition | almost complete inhibition
COc1c(OC)c(O)c2c(=O)cc(-c3ccc(O)cc3)oc2c1OC [Xanthomicrol, xanthomicrol] | – | > 100 | – | 17.4 | 34.4 | HIV–1 entry is impaired | – | – | – | – | – | 0.93 (0.81–1.04) | no effect on Sp1 | weak inhibition of NF–κB | active as HIV transcriptional inhibitor
